Measured values published in ChEMBL document CHEMBL1146242, “Synthesis and antibacterial activity of novel oxazolidinones with methylene oxygen- and methylene sulfur-linked substituents at C5-position” (2007).
≈ marks a conversion by molar mass, not a printed value.

How the values were obtained:
Type in all cases: functional
Streptococcus pneumoniae = assay: Antimicrobial activity against Streptococcus pneumoniae ATCC 6303 by agar dilution method
Procedure, shortened: (§1)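 NCCLS agar dilution with serial 2-fold drug dilutions in Mueller Hinton agar, 16–0.015 µg/mL final. Drug stocks were 1 mg/mL in DMSO. The inoculum was a 0.5 McFarland saline colony suspension diluted 10-fold and replicator-spotted. As fastidious organisms, plates were incubated in 5% CO₂ at 35 °C for 18–24 h.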

Enterococcus faecalis = assay: Antimicrobial activity against Enterococcus faecalis ATCC 29212 by agar dilution method
Procedure, shortened: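 Compounds were stocked at 1 mg/mL in DMSO. Direct colony suspensions in saline were set to 0.5 McFarland, diluted 10-fold and applied with a replicator. Plates were incubated in ambient air at 35 °C for 18–24 h.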

Staphylococcus aureus [1] = assay: Antimicrobial activity against Staphylococcus aureus ATCC 25923 by agar dilution method
Procedure, shortened: (§2)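 NCCLS agar dilution MIC in Mueller Hinton agar. Compounds were made up as 1 mg/mL DMSO stocks and serially diluted 2-fold into molten agar, final range 16 to 0.015. Direct colony suspensions in saline were set to 0.5 McFarland, diluted 10-fold, and spotted with a replicator. Plates were incubated in ambient air at 35 °C for 18–24 h.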

Streptococcus pyogenes = assay: Antimicrobial activity against Streptococcus pyogenes ATCC 19615 by agar dilution method
Staphylococcus aureus [2] = assay: Antimicrobial activity against Staphylococcus aureus 15187 by agar dilution method; procedure, shortened: as §2
Staphylococcus aureus [3] = assay: Antimicrobial activity against methicillin-resistant Staphylococcus aureus 33 by agar dilution method; procedure, shortened: as §2
Staphylococcus aureus [4] = assay: Antimicrobial activity against methicillin-resistant Staphylococcus aureus 562 by agar dilution method; procedure, shortened: as §2
Moraxella catarrhalis = assay: Antimicrobial activity against Moraxella catarrhalis M2 by agar dilution method
Procedure, shortened: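 MIC was read by NCCLS agar dilution using doubling dilutions in Mueller Hinton agar, 16–0.015 µg/mL final, from 1 mg/mL DMSO stocks. Colonies were suspended in saline to 0.5 McFarland, diluted 10-fold and transferred with a replicator. Plates were incubated at 35 °C for 18–24 h.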

Enterococcus faecium = assay: Antimicrobial activity against vancomycin-resistant Enterococcus faecium 6A by agar dilution method; procedure, shortened: as §2
Haemophilus influenzae = assay: Antimicrobial activity against Haemophilus influenzae ATCC 49247 by agar dilution method; procedure, shortened: as §1

SMILES | MIC (Streptococcus pneumoniae) [µg/mL] | MIC (Enterococcus faecalis) [µg/mL] | MIC (Staphylococcus aureus [1]) [µg/mL] | MIC (Streptococcus pyogenes) [µg/mL] | MIC (Staphylococcus aureus [2]) [µg/mL] | MIC (Staphylococcus aureus [3]) [µg/mL] | MIC (Staphylococcus aureus [4]) [µg/mL] | MIC (Moraxella catarrhalis) [µg/mL] | MIC (Enterococcus faecium) [µg/mL] | MIC (Haemophilus influenzae) [µg/mL]
CC(=O)NC[C@H]1CN(c2ccc(N3CCN(c4ccc([N+](=O)[O-])s4)CC3)c(F)c2)C(=O)O1 | 0.125 (≈ 0.27 µM) | 0.25 (≈ 0.539 µM) | 0.25 (≈ 0.539 µM) | 0.125 (≈ 0.27 µM) | 0.25 (≈ 0.539 µM) | 0.25 (≈ 0.539 µM) | 0.25 (≈ 0.539 µM) | 0.25 (≈ 0.539 µM) | 0.25 (≈ 0.539 µM) | 8 (≈ 17.3 µM)
O=C1O[C@@H](CO)CN1c1ccc(N2CCN(c3ccc([N+](=O)[O-])s3)CC2)c(F)c1 | 1 (≈ 2.37 µM) | 0.5 (≈ 1.18 µM) | 0.5 (≈ 1.18 µM) | 0.5 (≈ 1.18 µM) | 0.5 (≈ 1.18 µM) | 0.5 (≈ 1.18 µM) | 0.5 (≈ 1.18 µM) | 2 (≈ 4.73 µM) | 0.5 (≈ 1.18 µM) | 8 (≈ 18.9 µM)
Cc1ccccc1S(=O)(=O)NC(=O)OC[C@H]1CN(c2ccc(N3CCN(c4ccc([N+](=O)[O-])s4)CC3)c(F)c2)C(=O)O1 | 1 (≈ 1.61 µM) | 8 (≈ 12.9 µM) | 16 (≈ 25.8 µM) | 0.5 (≈ 0.807 µM) | 16 (≈ 25.8 µM) | 16 (≈ 25.8 µM) | 16 (≈ 25.8 µM) | > 8 | 1 (≈ 1.61 µM) | > 16
CC(=O)OC[C@H]1CN(c2ccc(N3CCN(c4ccc([N+](=O)[O-])s4)CC3)c(F)c2)C(=O)O1 | 1 (≈ 2.15 µM) | 0.5 (≈ 1.08 µM) | 0.5 (≈ 1.08 µM) | 0.25 (≈ 0.538 µM) | 0.5 (≈ 1.08 µM) | 0.5 (≈ 1.08 µM) | 0.5 (≈ 1.08 µM) | > 16 | 1 (≈ 2.15 µM) | > 16
CC(=O)NC[C@H]1CN(c2ccc(N3CCOCC3)c(F)c2)C(=O)O1 [LINEZOLID] | – | – | – | 2 (≈ 5.93 µM) | – | – | – | > 4 | 2 (≈ 5.93 µM) | 4 (≈ 11.9 µM)
CN[C@H](CC(C)C)C(=O)N[C@H]1C(=O)N[C@@H](CC(N)=O)C(=O)N[C@H]2C(=O)N[C@H]3C(=O)N[C@H](C(=O)N[C@H](C(=O)O)c4cc(O)cc(O)c4-c4cc3ccc4O)[C@H](O)c3ccc(c(Cl)c3)Oc3cc2cc(c3O[C@@H]2O[C@H](CO)[C@@H](O)[C@H](O)[C@H]2O[C@H]2C[C@](C)(N)[C@H](O)[C@H](C)O2)Oc2ccc(cc2Cl)[C@H]1O [VANCOMYCIN] | 0.5 (≈ 0.345 µM) | – | – | – | – | – | – | > 16 | > 16 | > 64
